The list is not random: actives were taken first. Their share in the collection is about 0.6%.
STK33 kinase inh: blocks human STK33 kinase activity | inhibition, % at 10 µM | 320,000 compounds, 0.073% hits | AID 2661 | purified STK33, MBP phosphorylation, ADP-Glo luminescence;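 active = inhibition at or above 25%, using the most active replicate where run in duplicate; inactive = inhibition below 25%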
GSK3A inh: inhibitors of human GSK-3 alpha kinase | ADP-Glo luminescence, 60 min | 320,000 compounds, 0.1% hits | P49840 | inhibition, % at 10 µM | AID 2650;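 active = more than half of replicates show inhibition above 20%; inconclusive = some but at most half of replicates above 20% inhibition; inactive = no replicate shows inhibition above 20%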;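 note: GST-tagged GSK-3 alpha with peptide substrate and 25 µM ATP; 0% = DMSO neutral wells and 100% = GW8510 positive control wells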
Target sequence (P49840 whole entry, looked up): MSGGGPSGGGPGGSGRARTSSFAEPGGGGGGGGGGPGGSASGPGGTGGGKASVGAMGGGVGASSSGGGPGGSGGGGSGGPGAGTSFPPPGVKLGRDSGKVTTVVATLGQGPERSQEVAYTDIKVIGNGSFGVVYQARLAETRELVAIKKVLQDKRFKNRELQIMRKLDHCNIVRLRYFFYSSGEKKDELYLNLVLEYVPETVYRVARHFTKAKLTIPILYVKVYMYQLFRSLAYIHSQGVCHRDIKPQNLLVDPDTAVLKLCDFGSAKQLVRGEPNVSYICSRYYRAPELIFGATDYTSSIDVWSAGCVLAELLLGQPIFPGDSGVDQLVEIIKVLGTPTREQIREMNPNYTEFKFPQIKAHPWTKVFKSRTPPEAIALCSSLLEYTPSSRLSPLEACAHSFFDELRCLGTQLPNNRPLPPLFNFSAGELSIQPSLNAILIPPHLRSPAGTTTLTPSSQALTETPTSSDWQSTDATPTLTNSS
PolyA inhibitor: blocks polyadenylation in yeast reporter cells; 300,000 compounds, 0.02% hits; S. cerevisiae SKY197-pL101 polyadenylation reporter, beta-gal luminescence; efflux-impaired pdr1/pdr3 knockout yeast; score 100 = 6 SD above DMSO; AID 1875; activity score, % at 12 µM;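 active = lowest replicate activity score at least 50, where 100 means six control SD above control mean; inconclusive = lowest score under 50 but half or more replicates reach 50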;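 note: yeast exposed to compound for 9 h at 30 °C; higher score means more reporter readthrough which indicates perturbed polyadenylation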
GSK3beta inhib: inhibitors of human GSK3beta kinase; P49841; GST-GSK3beta kinase, ADP-Glo luminescence, 60 min; stronger effect = lower value; activity score (negative = inhibition), % at 10 µM; 300,000 compounds, 0.038% hits;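 active = more than half of replicate wells score below -50%, meaning over 50% inhibition versus plate controls; inconclusive = some replicates but at most half score below -50%; inactive = no replicate scores below -50%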;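 note: 0% = median DMSO wells and -100% = median GW8510 positive control wells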
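Assay system: GST-tagged human GSK3beta kinase, cell-free; Input: 1.6 ng GSK3beta; Medium: Tris/MgCl2 kinase buffer; Timing: 60 min enzyme reaction, room temperature; Signal: ADP-Glo luminescence quantifying ADP generated by kinase; Evaluation: score relative to plate controls; Benchmarks: DMSO neutral wells and GW8510 at 20 µM as positive.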
Efflux pump inh: blocks antifungal efflux pumps in multiplex yeast assay; S. cerevisiae Candida pump triplex, Nile Red efflux; 330,000 compounds, 0.44% hits; inhibition, % at 10 µM;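 active = plate passing quality check with inhibition over a set limit, or well fluorescence over plate mean plus 4 SD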;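 note: Nile Red retained in pooled yeast measured as flow cytometry median fluorescence; 0% = buffer negative control and 100% = Enniatin B positive control; higher means more Nile Red kept so more efflux inhibition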
Starred values were filed as active, the others as inactive; ? = inconclusive; . = not tested or not shown.

SMILES | STK33 kinase inh | GSK3A inh | PolyA inhibitor | GSK3beta inhib | Efflux pump inh
O=C(CSc1ccccc1)Nc1ccc2c(c1)C(=O)NC2=O | 22 | 60* | 13 | 1 | 0
Cn1c(=O)[nH]c(=O)c2c1nc(CN1CCN(c3ccc(F)cc3)CC1)n2CCN1CCOCC1 | 0 | -2 | 14 | 1 | 0
Cc1cc2oc3cc(NCCC4CCCN4C)ccc3c(=O)c2cc1C (stereo not drawn) | 6 | 4 | 22 | -3 | 0
Cc1ccc(C)c(NC(=O)CSc2nnc(NC(=O)C3CC3)s2)c1 | 0 | 6 | 21 | 0 | 0
O=c1c2c3nc4ccccc4nc3n(CC3CCCO3)c2ncn1CCc1ccccc1 (stereo not drawn) | -1 | -1 | -17 | -1 | 0
Cc1ccc(S(=O)(=O)CCSc2n[nH]c(=O)n2-c2ccc3c(c2)OCCO3)cc1 | 1 | 77* | 25 | -29 | 0
CC1CCCCC1NC(=O)COC(=O)c1ccccc1NC(=O)c1ccco1 (stereo not drawn) | 1 | 2 | -7 | 1 | 0
CC(=O)c1cc(-c2ccc(F)cc2)n(CCC(=O)Nc2cc(C)[nH]n2)c1C | 0 | 56* | -18 | 1 | 0
CCSc1nc(N2CCOCC2)c2c(c1C#N)CCCC2 | 31* | 6 | -55 | -17 | 1
O=c1[nH]c(C2CCN(S(=O)(=O)c3ccccc3F)CC2)nc2c1nnn2Cc1ccc(F)cc1 | 0 | -3 | -7 | . | 0
O=C1C2C3C=CC(CO)(O3)C2C(=O)N1c1ccc(-c2ccccc2)cc1 (stereo not drawn) | -1 | . | -73 | -1 | 1.7*
CC1(C)Cc2c(sc3c2C2=NCCN2C=N3)CS1 | -1 | 54* | -14 | -5 | 0
COc1cc([N+](=O)[O-])cc(/C=C2/SC(=S)N(Cc3ccccc3)C2=O)c1O | 5 | 2 | -32 | -1 | 3.0*
CCOc1cccc(-c2c(C(=O)N/N=C(\C)c3cccnc3)nnn2-c2nonc2N)c1 | 0 | 52* | 3 | 0 | 0
Nc1nc(NCCc2ccccc2)nc(NCCO)c1[N+](=O)[O-] | 5 | 93* | 11 | -1 | 0
C=C(C(=O)Oc1ccccc1C(C)(C)C)c1ccccc1 | -2 | 1 | . | . | 0
CC(C)CCNc1nc(N)c([N+](=O)[O-])c(NCC2CCCO2)n1 (stereo not drawn) | 4 | 73* | -15 | -42 | -1
Cc1cc(NC(=O)CCC(=O)N(Cc2cccs2)C(C(=O)NC2CCCC2)c2cccnc2)no1 (stereo not drawn) | -2 | -2 | -20 | -3 | 0
Cc1ccc(-c2nn3c(C)nnc3s2)cc1NC(=O)CSc1ccc(Cl)cc1 | 0 | 0 | 88* | 2 | 0
CC(=O)Oc1ccc2c(C)cc(=O)oc2c1C(=O)c1ccccc1 | 1 | 3 | -16 | 0 | 0
COc1cc(C2C(C#N)=C(N)Oc3n[nH]c(-c4cccnc4)c32)cc(Br)c1O (stereo not drawn) | 0 | 53* | -6 | -34 | 0
CC1Oc2ccccc2N(CC(=O)Nc2ccc3c(c2)OCCO3)C1=O (stereo not drawn) | 0 | -5 | 3 | 3 | 0
COC(=O)c1cc(-c2cccc([N+](=O)[O-])c2)c2c(=O)n(C)c(=O)n(C)c2n1 | -2 | -2 | -9 | 2 | -1
Cc1cccc(Nc2nc(N)c([N+](=O)[O-])c(NCCO)n2)c1 | 16 | 64* | 14 | -45 | 0
O=c1c(-c2ccc(Cl)cc2)c[nH]n1-c1ccccc1 | 0 | 1 | -12 | -1 | 0
SMILES | STK33 kinase inh | GSK3A inh | PolyA inhibitor | GSK3beta inhib | Efflux pump inh
Cc1ccc(-c2nc3n(n2)Cc2ccccc2-3)cc1 | 3 | 2 | 4 | 1 | 0
O=C(Nc1cccc(-c2cn3cccnc3n2)c1)c1ccco1 | 9 | -2 | 3 | -8 | 0
COc1cccc2cc(-c3nc4ccccc4o3)c(=O)oc12 | 1 | 8 | 103* | -2 | 0
CCOC(=O)c1oc2c(c1C)/C(=N/O)CCC2 | 0 | -1 | -8 | 1 | 0
Cc1cc2nc(-c3ccc[nH]c3=O)[nH]c2cc1C | 23 | 61* | 6 | -33 | 0
O=C1CC(c2ccccc2)Sc2ccccc2N1 (stereo not drawn) | 4 | 4 | 5 | -4 | 0
Cc1ccc(NC(=O)c2cccc(C(=O)Nc3ccc(C)cc3C(=O)O)c2)c(C(=O)O)c1 | 37* | -3 | -5 | 10 | 0
CC(Oc1ccc2c(c1)c1ccnc3c4ccccc4c(=O)n2c13)C(=O)NCCN1CCOCC1 (stereo not drawn) | 75* | -2 | 6 | 0 | 0
COC(=O)C1=C(C)Nc2ncnn2C1c1ccc(OCc2ccccc2)cc1 (stereo not drawn) | 1 | -1 | -8 | 2 | 0
CCN(CC)C(=O)Cn1cc(S(=O)(=O)CC(=O)Nc2cc(OC)ccc2OC)c2ccccc21 | -1 | -1 | -5 | -4 | 0

Compound activity as filed in PubChem BioAssay.
